In ChEMBL document CHEMBL1136421, “New tetrahydrobenzindoles as potent and selective 5-HT(7) antagonists with increased In vitro metabolic stability” (Bioorg Med Chem Lett, 2003):

Tests used:
[1] = molecular target: T1, 5-hydroxytryptamine receptor 7 (Homo sapiens, UniProt P34969); assay: Ability to displace the radioligand [3H]5-carboximidotryptamine ([3H]-5-CT) from cloned human 5-hydroxytryptamine 7 receptor expressed in COS-7 cells; format: cell-based
In short: (§1)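 Displacement of [3H]5-CT from cloned human 5-HT7 receptor expressed in COS-7 cells. Affinity reported as pKi, given as mean ± SE of 8–12 values.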

[2] = molecular target: T2, Serotonin 2 (5-HT2) receptor (Rattus norvegicus, UniProt P30994+P08909+P14842); assay: Binding affinity towards 5-hydroxytryptamine 2 receptor by the displacement of [3H]ketanserin in rat cerebral cortex membrane; format: cell membranes
In short: (§2)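 Displacement of [3H]ketanserin from rat cerebral cortex membranes at the 5-HT2 site. Affinity reported as pKi, given as mean ± SE of 8–12 values.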

[3] = molecular target: T3, 5-hydroxytryptamine receptor 1A (Homo sapiens, UniProt P08908); assay: Binding affinity towards 5-HT1A receptor by the displacement of [3H]-8-OH-DPAT] in human recombinant receptors in mammalian cell
T3 sequence (P08908 whole entry): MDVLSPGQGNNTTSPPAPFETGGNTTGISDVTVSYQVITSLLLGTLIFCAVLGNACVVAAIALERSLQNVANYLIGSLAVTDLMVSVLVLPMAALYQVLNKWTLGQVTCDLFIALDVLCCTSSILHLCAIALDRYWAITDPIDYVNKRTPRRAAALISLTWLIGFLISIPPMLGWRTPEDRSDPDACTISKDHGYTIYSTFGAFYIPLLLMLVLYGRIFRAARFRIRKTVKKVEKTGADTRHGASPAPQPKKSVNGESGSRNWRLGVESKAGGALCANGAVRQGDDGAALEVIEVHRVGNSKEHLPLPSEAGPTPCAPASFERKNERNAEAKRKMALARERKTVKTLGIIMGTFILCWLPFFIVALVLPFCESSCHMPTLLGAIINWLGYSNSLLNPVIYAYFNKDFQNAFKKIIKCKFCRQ
In short: (§3)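 Radioligand displacement binding at the named receptor preparation. Affinity reported as pKi, given as mean ± SE of 8–12 values.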

[4] = molecular target: T2, Serotonin 2 (5-HT2) receptor; assay: Binding affinity towards 5-HT2 receptor by the displacement of [3H]-ketanserin] in rat cerebral cortex; format: tissue-based; in short: as §2
[5] = molecular target: 5-hydroxytryptamine receptor 4 (Cavia porcellus, UniProt O70528); assay: Binding affinity towards 5-HT4 receptor by the displacement of [3H]GR-113808 in guinea-pig striatum; format: tissue-based; in short: as §3
[6] = molecular target: Serotonin 3 (5-HT3) receptor; assay: Binding affinity towards 5-HT3 receptor by the displacement of [3H]GR-65630] in human recombinant receptors in mammalian cell; format: protein-complex assay; in short: as §3
[7] = molecular target: 5-hydroxytryptamine receptor 1B (Homo sapiens, UniProt P28222); assay: Binding affinity towards 5-HT1B receptor by the displacement of [3H][…]] in human recombinant receptors in mammalian cell
[8] = molecular target: 5-hydroxytryptamine receptor 6 (Homo sapiens, UniProt P50406); assay: Binding affinity towards human recombinant 5-hydroxytryptamine 6 receptor by the displacement of [3H]-5-CT]
[9] = molecular target: T1, 5-hydroxytryptamine receptor 7; assay: Binding affinity towards 5-HT7 receptor by the displacement of [3H]-5-CT] in human recombinant receptors in mammalian cell; in short: as §1
[10] = molecular target: T4, 5-hydroxytryptamine receptor 2C (Homo sapiens, UniProt P28335); assay: Binding affinity towards 5-HT2C receptor by the displacement of [3H]mesulergine] in human recombinant receptors in mammalian cell; in short: as §3
T4 sequence (P28335 whole entry): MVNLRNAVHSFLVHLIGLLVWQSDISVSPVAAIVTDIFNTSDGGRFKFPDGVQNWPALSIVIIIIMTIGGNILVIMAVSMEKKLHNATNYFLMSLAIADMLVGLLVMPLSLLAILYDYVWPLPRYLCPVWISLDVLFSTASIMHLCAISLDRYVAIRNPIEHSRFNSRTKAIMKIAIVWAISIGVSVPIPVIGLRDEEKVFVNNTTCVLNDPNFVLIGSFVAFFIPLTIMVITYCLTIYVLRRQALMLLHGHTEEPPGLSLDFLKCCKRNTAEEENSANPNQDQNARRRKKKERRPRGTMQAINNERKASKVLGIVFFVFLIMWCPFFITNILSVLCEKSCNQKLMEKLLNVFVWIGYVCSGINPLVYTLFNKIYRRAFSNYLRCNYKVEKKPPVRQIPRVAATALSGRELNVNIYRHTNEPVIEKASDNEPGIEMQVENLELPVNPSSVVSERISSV

T1 sequence (P34969 whole entry): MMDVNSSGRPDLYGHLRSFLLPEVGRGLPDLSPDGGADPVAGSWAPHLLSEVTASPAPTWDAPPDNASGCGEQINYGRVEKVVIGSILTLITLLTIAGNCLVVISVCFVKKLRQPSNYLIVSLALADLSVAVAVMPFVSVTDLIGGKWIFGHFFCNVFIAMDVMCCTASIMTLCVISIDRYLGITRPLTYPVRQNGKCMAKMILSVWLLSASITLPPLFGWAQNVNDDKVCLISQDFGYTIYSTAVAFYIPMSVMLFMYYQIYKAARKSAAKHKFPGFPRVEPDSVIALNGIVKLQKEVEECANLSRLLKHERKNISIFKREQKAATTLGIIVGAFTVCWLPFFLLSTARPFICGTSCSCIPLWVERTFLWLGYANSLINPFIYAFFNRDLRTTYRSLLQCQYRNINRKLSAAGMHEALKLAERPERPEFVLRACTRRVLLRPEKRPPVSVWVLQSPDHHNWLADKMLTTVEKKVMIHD
5-hydroxytryptamine receptor 6, sequence (P50406 whole entry): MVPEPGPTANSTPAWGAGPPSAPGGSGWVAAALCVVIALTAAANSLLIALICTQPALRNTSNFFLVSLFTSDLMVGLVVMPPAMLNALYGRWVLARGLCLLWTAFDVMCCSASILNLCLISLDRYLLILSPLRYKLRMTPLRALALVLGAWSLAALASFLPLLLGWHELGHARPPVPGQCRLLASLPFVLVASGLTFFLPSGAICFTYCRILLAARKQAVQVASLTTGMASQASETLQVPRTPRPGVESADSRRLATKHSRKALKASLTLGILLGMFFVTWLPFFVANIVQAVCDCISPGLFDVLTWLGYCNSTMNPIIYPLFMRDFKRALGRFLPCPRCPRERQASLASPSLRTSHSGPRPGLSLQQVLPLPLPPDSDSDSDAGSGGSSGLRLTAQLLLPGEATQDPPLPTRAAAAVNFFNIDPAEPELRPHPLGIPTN
5-hydroxytryptamine receptor 1B, sequence (P28222 whole entry): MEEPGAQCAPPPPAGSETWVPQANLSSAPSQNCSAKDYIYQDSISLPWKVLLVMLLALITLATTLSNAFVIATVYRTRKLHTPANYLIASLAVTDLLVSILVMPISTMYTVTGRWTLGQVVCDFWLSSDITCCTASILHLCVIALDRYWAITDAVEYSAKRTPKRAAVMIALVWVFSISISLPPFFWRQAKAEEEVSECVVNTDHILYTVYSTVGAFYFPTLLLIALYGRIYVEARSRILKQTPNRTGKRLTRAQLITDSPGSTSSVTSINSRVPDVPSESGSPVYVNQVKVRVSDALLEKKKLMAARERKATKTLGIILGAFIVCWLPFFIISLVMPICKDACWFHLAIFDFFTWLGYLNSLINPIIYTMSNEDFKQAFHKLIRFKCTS
5-hydroxytryptamine receptor 4, sequence (O70528 whole entry): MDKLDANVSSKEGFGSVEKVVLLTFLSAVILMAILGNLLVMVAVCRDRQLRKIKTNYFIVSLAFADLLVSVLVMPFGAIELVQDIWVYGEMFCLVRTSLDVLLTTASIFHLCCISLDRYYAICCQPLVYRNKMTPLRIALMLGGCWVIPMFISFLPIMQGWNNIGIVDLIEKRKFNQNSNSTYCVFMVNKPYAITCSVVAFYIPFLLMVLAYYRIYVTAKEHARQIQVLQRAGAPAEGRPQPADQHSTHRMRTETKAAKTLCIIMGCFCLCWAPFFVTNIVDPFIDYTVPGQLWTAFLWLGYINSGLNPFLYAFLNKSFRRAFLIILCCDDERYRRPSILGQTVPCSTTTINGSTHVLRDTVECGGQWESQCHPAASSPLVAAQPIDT

Compound: O=C1Nc2ccc(Cl)c3c2C1(CCCCN1CC=C(c2ccc(F)cc2)CC1)CCC3 (stereo not given)
- Ki [1]: 2.04 nM
- Log Ki [2]: > -6.64

Compound: O=C1Nc2ccc(Cl)c3c2C1(CCCCN1CC=C(c2ccc(Cl)cc2)CC1)CCC3 (stereo not given)
- Ki [3]: 316 nM
- Log Ki [4]: > -6
- Ki [1]: 7.24 nM
- Ki [5]: > 1000 nM
- Log Ki [6]: > -6
- Log Ki [2]: > -6
- Ki [7]: > 1000 nM
- Ki [8]: > 1000 nM
- Ki [9]: 7.24 nM
- Ki [10]: > 1000 nM

Compound: O=C1Nc2ccc(Cl)c3c2C1(CCCCN1CC=C(c2ccccc2)CC1)CCC3 (stereo not given)
- Ki [1]: 5.01 nM
- Log Ki [2]: > -6.5

Compound: O=C1Nc2cccc3c2C1(CCCCN1CC=C(c2ccc(F)cc2)CC1)CCC3 (stereo not given)
- Log Ki [2]: > -7.18
